# pEC50, pIC50: −log10 of the molar value. The source made the active and inactive calls. The calls are words filed in the database; no cut-off is given here.
# Assays:
# PC-12 [1] = assay: Cytoprotective activity against H2O2-induced cell death in rat PC12 cells assessed as increase in cell viability at 8 ug/ml preincubated 2 hrs before H2O2 challenge measured after 4 hrs by MTT assay relative to control; assay type: functional
# Procedure, shortened: (§1)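 PC12 cells from Shanghai Institute of Cell Biology, grown at 37 °C in 5% CO2 in high-glucose DMEM with 10% heat-inactivated calf serum and penicillin/streptomycin. Cells seeded at 6×10^3/well and used 36 h later. Compound in DMSO diluted in medium, 2 h pretreatment, then 500 µM H2O2 (final) for 4 h. MTT (5 mg/mL) for 3 h, formazan dissolved in DMSO, read at 570 nm. Gain is %OD(drug)/OD(normal) minus %OD(DMSO)/OD(normal).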
# PC-12 [2] = assay: Cytoprotective activity against H2O2-induced cell death in rat PC12 cells assessed as increase in cell viability at 16 ug/ml preincubated 2 hrs before H2O2 challenge measured after 4 hrs by MTT assay relative to control; assay type: functional; procedure, shortened: as §1
# PC-12 [3] = assay: Cytoprotective activity against H2O2-induced cell death in rat PC12 cells assessed as increase in cell viability at 32 ug/ml preincubated 2 hrs before H2O2 challenge measured after 4 hrs by MTT assay relative to control; assay type: functional; procedure, shortened: as §1
# [4] = biological target: Xanthine dehydrogenase/oxidase (Rattus norvegicus) (UniProt P22985); assay: Inhibition of xanthine oxidase assessed as formation of formazan after 2 hrs by spectrophotometry; set-up: concentration or dose not given beside the values
# Chain of Xanthine dehydrogenase/oxidase (Rattus norvegicus) (P22985 whole entry, looked up): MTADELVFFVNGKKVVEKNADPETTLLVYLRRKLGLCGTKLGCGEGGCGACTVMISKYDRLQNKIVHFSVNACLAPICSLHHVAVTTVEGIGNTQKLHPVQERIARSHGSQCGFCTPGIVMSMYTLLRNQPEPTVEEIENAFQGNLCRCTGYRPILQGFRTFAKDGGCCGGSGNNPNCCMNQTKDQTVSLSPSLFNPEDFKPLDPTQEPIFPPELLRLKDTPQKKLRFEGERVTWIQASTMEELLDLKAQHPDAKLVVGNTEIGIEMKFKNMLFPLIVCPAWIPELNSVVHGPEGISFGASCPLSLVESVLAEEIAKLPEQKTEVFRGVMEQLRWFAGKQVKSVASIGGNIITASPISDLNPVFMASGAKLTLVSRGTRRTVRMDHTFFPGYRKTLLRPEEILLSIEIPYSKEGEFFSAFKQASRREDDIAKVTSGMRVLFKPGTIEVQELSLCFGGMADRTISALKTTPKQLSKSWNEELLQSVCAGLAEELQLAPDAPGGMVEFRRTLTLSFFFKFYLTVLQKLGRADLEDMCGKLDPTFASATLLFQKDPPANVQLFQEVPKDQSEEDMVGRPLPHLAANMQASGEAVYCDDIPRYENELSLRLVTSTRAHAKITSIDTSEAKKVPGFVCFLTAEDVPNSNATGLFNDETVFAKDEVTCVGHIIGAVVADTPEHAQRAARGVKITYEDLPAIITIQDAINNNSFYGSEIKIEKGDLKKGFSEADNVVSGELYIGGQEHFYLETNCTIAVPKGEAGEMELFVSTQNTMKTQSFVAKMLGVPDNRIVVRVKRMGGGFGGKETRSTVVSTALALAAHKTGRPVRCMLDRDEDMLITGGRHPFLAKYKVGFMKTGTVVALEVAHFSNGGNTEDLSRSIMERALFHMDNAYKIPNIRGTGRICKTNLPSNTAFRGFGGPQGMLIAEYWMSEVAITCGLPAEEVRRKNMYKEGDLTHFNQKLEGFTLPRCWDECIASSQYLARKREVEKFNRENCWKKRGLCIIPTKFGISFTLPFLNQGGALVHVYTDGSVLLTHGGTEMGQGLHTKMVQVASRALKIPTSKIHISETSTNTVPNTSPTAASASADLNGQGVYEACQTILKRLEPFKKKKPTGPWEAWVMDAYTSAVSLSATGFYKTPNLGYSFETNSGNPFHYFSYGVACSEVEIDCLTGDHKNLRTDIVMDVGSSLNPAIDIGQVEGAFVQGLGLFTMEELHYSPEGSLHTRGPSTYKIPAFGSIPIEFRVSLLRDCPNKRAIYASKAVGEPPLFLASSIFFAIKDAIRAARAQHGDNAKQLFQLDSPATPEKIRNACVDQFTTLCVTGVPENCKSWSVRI
# [5] = Antioxidant activity assessed as superoxide radical scavenging activity by spectrophotometry; assay type: functional
# Procedure, shortened: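 Superoxide generated by NADH (78 μM), nitroblue tetrazolium (50 μM) and phenazine methosulfate (5 μM) in 16 mM Tris–HCl, pH 8.0, with compounds at various concentrations. Read at 560 nm after 5 min at room temperature. Blanks lack phenazine methosulfate; quercetin and vitamin C are references.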
# [6] = tested on: Radical scavenging activity; assay: Antioxidant activity assessed as DPPH free radical scavenging activity by spectrophotometry; assay type: functional
# Procedure, shortened: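 DPPH (0.4 mg/mL) in methanol mixed with compounds (DMSO solutions) at various concentrations. Incubated 30 min at 37 °C, absorbance read at 517 nm. Methanolic DPPH alone serves as control; quercetin and vitamin C are the reference scavengers.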
# Liver [7] = assay: tissue or blood; settings: Rattus norvegicus, 1 h
# PC-12 [8] = assay: Cytoprotective activity against H2O2-induced cell death in rat PC12 cells assessed as increase in cell viability preincubated 2 hrs before H2O2 challenge measured after 4 hrs by MTT assay; assay type: functional, cell-based
# [9] = biological target: Xanthine dehydrogenase/oxidase (Rattus norvegicus) (UniProt P22985); assay: Inhibition of xanthine oxidase assessed as formation of formazan at 16 ug/ml after 2 hrs by spectrophotometry
# Liver [10] = assay: Antioxidant activity against FeSO4-induced lipid peroxidation in rat liver homogenate assessed as inhibition of malondialdehyde release at < 5 uM after 1 hr by thiobarbituric acid assay relative quercetin; assay type: functional, tissue-based
# Procedure, shortened: (§2)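 Rat (Sprague-Dawley) liver homogenate in ice-cold PBS; peroxidation driven by FeSO4 (4 μM) plus vitamin C (50 μM). Compounds at 0.1–100 μM, 37 °C for 1 h in capped tubes. Then 20% TCA for 30 min at room temperature, followed by 0.1 M HCl and 1% TBA at 99 °C for 1 h. After centrifugation, MDA read at 532 nm. Quercetin is the standard; n = 3, means ± SD.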
# Liver [11] = assay: Antioxidant activity against FeSO4-induced lipid peroxidation in rat liver homogenate assessed as inhibition of malondialdehyde release at 6 to 100 uM after 1 hr by thiobarbituric acid assay relative quercetin; assay type: functional, tissue-based; procedure, shortened: as §2
SMILES,Activity (PC-12 [1]) [%],Activity (PC-12 [2]) [%],Activity (PC-12 [3]) [%],Activity [4] [%],pEC50 [5],pEC50 [6],pIC50 (Liver [7]),pEC50 (PC-12 [8]),pIC50 [9],Activity (Liver [10]),Activity (Liver [11])
COc1ccc([C@@H]2Oc3cc(OC)c(OC)c(OC)c3C(=O)[C@@H]2O)cc1 (racemic),0.6,3.4,2.1,24.9,,,,,,,
COc1cc2c(c(OC)c1OC)C(=O)[C@H](O)[C@H](c1ccccc1O)O2 (racemic),,,,,3.78,4.08,4.57,,,,
COc1cc([C@@H]2Oc3cc(OC)c(OC)c(OC)c3C(=O)[C@@H]2O)cc(OC)c1O (racemic),,,,,4.26,4.27,4.98,,,,
COc1cc2c(c(OC)c1OC)C(=O)[C@H](O)[C@@H](c1ccc(O)c(O)c1)O2 (racemic),40.5,56.1,74.5,58.9,4.00,5.14,4.98,4.48,4.01,,
COc1cc([C@@H]2Oc3cc(OC)c(OC)c(OC)c3C(=O)[C@@H]2O)cc(OC)c1OC (racemic),2.1,9.2,15.1,28.9,,,4.71,,,,
COc1ccc([C@H]2Oc3cc(OC)c(O)c(OC)c3C(=O)[C@@H]2O)cc1 (racemic),19.5,37.2,53.6,21.1,,4.02,4.92,4.08,,,
COc1cc2c(c(OC)c1O)C(=O)[C@H](O)[C@H](c1ccc3c(c1)OCO3)O2 (racemic),0.1,0.3,0.5,12.5,4.03,4.74,5.19,,,,
COc1ccc([C@@H]2Oc3cc(OC)c(O)c(OC)c3C(=O)[C@@H]2O)cc1OC (racemic),2.9,19.8,22,74.3,4.30,4.44,,,4.80,,
COc1cc2c(c(OC)c1OC)C(=O)[C@H](O)[C@@H](c1ccc(O)cc1)O2 (racemic),-1.4,5.1,17.1,0.2,,,,,,,
COc1cc2c(c(OC)c1OC)C(=O)[C@H](O)[C@H](c1ccc3c(c1)OCO3)O2 (racemic),1.4,5.4,4.5,0.8,4.10,,,,,,
COc1ccc([C@@H]2Oc3cc(OC)c(OC)c(OC)c3C(=O)[C@@H]2O)cc1OC (racemic),-2.5,1.9,2.4,46.6,,,4.54,,,,
COc1ccc([C@H]2Oc3cc(OC)c(OC)c(OC)c3C(=O)[C@@H]2O)cc1O (racemic),,,,,3.95,3.91,,,,,
COc1cc2c(c(OC)c1O)C(=O)[C@H](O)[C@@H](c1ccc(O)cc1)O2 (racemic),-3.8,13.4,19.1,19.8,,4.45,,,,,
COc1cc([C@@H]2Oc3cc(OC)c(O)c(OC)c3C(=O)[C@@H]2O)ccc1O (racemic),-0.2,0.5,1.6,15.4,4.01,4.37,5.72,,,,
COc1cc([C@H]2Oc3cc(OC)c(OC)c(OC)c3C(=O)[C@@H]2O)ccc1O (racemic),,,,,4.01,4.56,5.26,,,inactive,Active
O=C1O[C@H]([C@@H](O)CO)C(O)=C1O [ASCORBIC ACID],,,,,3.59,3.81,,,,,
O=c1c(O)c(-c2ccc(O)c(O)c2)oc2cc(O)cc(O)c12 [QUERCETIN],28.9,42.6,61.7,,4.39,5.26,5.22,4.17,,,
